The source made the active and inactive calls. No cut-off for these calls is given here.
Key:
[1] = target: T1, Free fatty acid receptor 1 (Homo sapiens, UniProt O14842); experiment: Agonist activity at human GPR40 expressed in T-REx HEK293 cells assessed as effect on intracellular calcium concentration at 10 uM by FLIPR assay relative to […]; format: functional, cell-based
In short: (§1)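 FLIPR fluorometric measurement of intracellular Ca2+ in HEK293 cells expressing human GPR40 or human GPR120. Test compound at 10 µM; response expressed as percent of that evoked by 10 µM α-linolenic acid reference. Means of at least three experiments.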

[2] = target: T2, Free fatty acid receptor 4 (Homo sapiens) (UniProt Q5NUL3); experiment: Agonist activity at human GPR120-G-alpha-16 fusion protein expressed in Flp-in HEK293 cells assessed as effect on intracellular calcium concentration at 10 uM by FLIPR assay relative to […]; format: functional, cell-based; in short: as §1
T2 sequence (whole entry): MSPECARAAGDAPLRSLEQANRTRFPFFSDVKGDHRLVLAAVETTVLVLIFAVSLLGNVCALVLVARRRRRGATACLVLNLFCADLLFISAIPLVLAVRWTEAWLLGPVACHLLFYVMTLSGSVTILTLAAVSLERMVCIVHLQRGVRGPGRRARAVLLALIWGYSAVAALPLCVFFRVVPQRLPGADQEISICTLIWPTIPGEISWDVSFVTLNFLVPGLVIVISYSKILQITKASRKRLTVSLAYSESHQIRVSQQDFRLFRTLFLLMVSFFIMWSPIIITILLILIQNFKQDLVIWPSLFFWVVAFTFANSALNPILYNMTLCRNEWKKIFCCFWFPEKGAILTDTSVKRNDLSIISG

[3] = target: T1, Free fatty acid receptor 1; experiment: Agonist activity at human GPR40 expressed in T-REx HEK293 cells assessed as effect on intracellular calcium concentration by FLIPR assay; format: functional, cell-based
In short: (§2)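 Intracellular Ca2+ rise read by FLIPR in HEK293 cells expressing human GPR120 or human GPR40; EC50 values derived from concentration–response, means of at least three experiments.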

[4] = target: T3, Free fatty acid receptor 4 (Homo sapiens, UniProt Q5NUL3); experiment: Agonist activity at human GPR120-G-alpha-16 fusion protein expressed in Flp-in HEK293 cells assessed as effect on intracellular calcium concentration by FLIPR assay; format: functional, cell-based; in short: as §2
T3 sequence (Q5NUL3 whole entry): T2 sequence (whole entry)

HEK293 = experiment: Agonist activity at PPAR expressed in HEK293 cells at 10 to 100 uM after 12 to 16 hrs by luciferase-beta galactosidase transactivation assay; format: functional, cell-based
Homo sapiens = species on record: Homo sapiens; experiment: Selectivity index, ratio of EC50 for human GPR40 to EC50 for human GPR120
In short: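 Selectivity index computed as EC50 at GPR40 divided by EC50 at GPR120, both from FLIPR Ca2+ assays in HEK293 cells expressing each human receptor; EC50 means of at least three experiments.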

T1 sequence (O14842 whole entry): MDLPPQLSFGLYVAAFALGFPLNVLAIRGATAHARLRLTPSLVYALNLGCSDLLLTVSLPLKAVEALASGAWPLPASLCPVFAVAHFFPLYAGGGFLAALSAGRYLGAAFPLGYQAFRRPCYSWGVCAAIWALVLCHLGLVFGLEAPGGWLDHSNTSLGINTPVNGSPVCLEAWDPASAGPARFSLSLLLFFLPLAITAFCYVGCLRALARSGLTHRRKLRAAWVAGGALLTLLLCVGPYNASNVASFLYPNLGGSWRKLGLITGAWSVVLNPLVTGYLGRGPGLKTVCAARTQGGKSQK

SMILES | Activity [1] [%] | Activity [2] [%] | EC50 [3] [µM] | EC50 [4] [µM] | Activity (HEK293) | Ratio EC50 (Homo sapiens)
CCN(CCOc1ccc(CCC(=O)O)cc1)c1ccccn1 | 147 | 45 | – | – | – | –
O=C(O)CCCc1ccc(OCCN(c2ccccc2)c2ccccn2)cc1 | 26 | 115 | 19 | 1.2 | inactive | 16
O=C(O)CCCCc1ccc(OCCN(c2ccccc2)c2ccccn2)cc1 | 99 | 58 | – | – | – | –
O=C(O)CCCc1ccc(OCCN(c2ccc3ccccc3c2)c2ccccn2)cc1 | 27 | 37 | – | – | – | –
Cc1ccc(N(CCOc2ccc(CCCC(=O)O)cc2)c2ccccn2)cc1 | 26 | 78 | – | – | – | –
O=C(O)CCCc1ccc(OCCN(c2ccccc2)c2nccs2)cc1 | 30 | 106 | 21 | 1.7 | – | 12
CCCN(CCOc1ccc(CCC(=O)O)cc1)c1ccccn1 | 125 | 57 | – | – | – | –
O=C(O)CCCc1ccc(OCCN(c2ccccc2)c2cccc(Cl)n2)cc1 | 32 | 70 | – | – | – | –
CN(CCOc1ccc(CCC(=O)O)cc1)c1ccccn1 | 58 | 0 | – | – | – | –
O=C(O)CCCc1ccc(OCCN(c2ccccc2)c2nc3ccccc3s2)cc1 | 32 | 73 | – | – | – | –
CCCCCCCN(CCOc1ccc(CCC(=O)O)cc1)c1ccccn1 | 99 | 0 | – | – | – | –
Cc1ccnc(N(CCOc2ccc(CCCC(=O)O)cc2)c2ccccc2)c1 | 43 | 81 | – | – | – | –
CCCCCCCCCN(CCOc1ccc(CCC(=O)O)cc1)c1ccccn1 | 121 | 0 | – | – | – | –
O=C(O)CCc1ccc(OCCN(c2ccccc2)c2ccccn2)cc1 | 98 | 56 | – | – | – | –
CCCCCCN(CCOc1ccc(CCC(=O)O)cc1)c1ccccn1 | 104 | 31 | – | – | – | –
O=C(O)CCCc1ccc(OCCN(c2ccccc2)c2cc(Cl)ccn2)cc1 | 68 | 100 | – | – | – | –
O=C(O)CCc1ccc(OCCN(c2ccccn2)c2ccccn2)cc1 | 0 | 0 | – | – | – | –
O=C(O)CCCc1ccc(OCCN(c2cccnc2)c2ccccn2)cc1 | 1 | 65 | – | – | – | –
CC/C=C\C/C=C\C/C=C\CCCCCCCC(=O)O [LINOLENIC ACID] | 100 | 100 | 5.2 | 2.6 | – | 2
CCCCN(CCOc1ccc(CCCC(=O)O)cc1)c1ccccn1 | 10 | 41 | – | – | – | –
O=C(O)CCCc1ccc(OCCN(c2cccc(F)c2)c2ccccn2)cc1 | 33 | 71 | – | – | – | –
O=C(O)CCCc1ccc(OCCN(c2ccc(F)cc2)c2ccccn2)cc1 | 23 | 59 | – | – | – | –
CCCCN(CCOc1ccc(CCC(=O)O)cc1)c1ccccn1 | 215 | 33 | – | – | – | –
O=C(O)CCCc1ccc(OCCN(c2ccccc2)c2ccccc2)cc1 | 21 | 88 | – | – | – | –
O=C(O)CCCc1ccc(OCCN(Cc2ccccc2)c2ccccn2)cc1 | 26 | 56 | – | – | – | –
Cc1cccc(N(CCOc2ccc(CCCC(=O)O)cc2)c2ccccc2)n1 | 34 | 81 | – | – | – | –
O=C(O)CCCc1ccc(OCCN(c2ccccc2)c2nc3ccccc3o2)cc1 | 8 | 43 | – | – | – | –
